Values belong to the compound of their own block, whether it stands above or below them.
Assays:
Type in all cases: protein-complex assay
[1] = molecular target: Cyclin-dependent kinase 4/cyclin D1 (Homo sapiens) (UniProt P11802+P24385); experiment: Inhibitory activity against Cyclin D1-cyclin-dependent kinase 4; set-up: concentration or dose not given beside the values; settings: concentration not given here
Outline: (§1)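 GST-cyclin D1-CDK4 from baculovirus-infected Sf21 cells, purified by glutathione chromatography, used at 200 nM. The substrate was a GST-RB fusion (RB residues 792–928), with ATP plus [γ-³³P]ATP. Compounds were added and the reaction ran 30 min at 30 °C, then was stopped with ice-cold 30% TCA. Products were captured on PVDF filter plates and ³³P-RB counted by scintillation. Inhibition is expressed relative to an inhibitor-free control.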

[2] = molecular target: Cyclin-dependent kinase 1/cyclin B (Homo sapiens, UniProt P06493); experiment: Inhibition of Cyclin B-cyclin-dependent kinase 1
Outline: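 Cyclin B-CDK1 purified from starfish oocytes; histone H1 as substrate; kinase reaction run for 10 min at 30 °C. Read-out is histone H1 phosphorylation, expressed as a percentage of the control reaction run without inhibitor.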

[3] = molecular target: T1, Cyclin-dependent kinase 4/cyclin D1 (Homo sapiens, UniProt P11802); experiment: Inhibition of Cyclin D1-cyclin-dependent kinase 4; outline: as §1
T1 sequence (P11802 whole entry): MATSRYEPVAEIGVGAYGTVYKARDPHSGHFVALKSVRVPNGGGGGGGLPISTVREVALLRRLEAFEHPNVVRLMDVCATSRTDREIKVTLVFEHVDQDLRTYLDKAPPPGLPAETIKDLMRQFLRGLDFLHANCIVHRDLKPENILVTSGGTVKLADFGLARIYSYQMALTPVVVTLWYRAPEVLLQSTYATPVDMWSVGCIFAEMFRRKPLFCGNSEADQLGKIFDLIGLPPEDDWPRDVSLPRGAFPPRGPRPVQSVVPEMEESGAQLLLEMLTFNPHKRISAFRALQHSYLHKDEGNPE
T1 sequence (P24385 whole entry, further chain): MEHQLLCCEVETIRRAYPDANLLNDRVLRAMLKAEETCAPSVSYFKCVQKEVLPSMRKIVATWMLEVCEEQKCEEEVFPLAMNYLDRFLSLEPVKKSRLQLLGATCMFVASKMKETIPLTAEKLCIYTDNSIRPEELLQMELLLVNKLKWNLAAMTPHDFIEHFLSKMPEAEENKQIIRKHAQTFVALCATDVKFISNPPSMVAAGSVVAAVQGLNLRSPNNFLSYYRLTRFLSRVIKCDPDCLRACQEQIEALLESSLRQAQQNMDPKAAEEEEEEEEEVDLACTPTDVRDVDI

[4] = molecular target: T1, Cyclin-dependent kinase 4/cyclin D1; experiment: Inhibition of Cyclin D1-Cyclin dependent kinase 4; outline: as §1

Compound: O=C/C=C/c1cccnc1
inhibition [1]: 54%

Compound: COc1ccccc1C(=O)Oc1ccccc1/C=C/C=O
inhibition [1]: 23%

Compound: O=C/C=C/c1cccc(OCc2ccccc2)c1
IC50 [2]: 50 µM
inhibition [1]: 94%
IC50 [3]: 7.5 µM

Compound: O=C/C=C/c1ccccc1[N+](=O)[O-]
inhibition [1]: 30%

Compound: O=C/C=C/c1ccccc1OCCc1ccccc1
inhibition [1]: 72%

Compound: O=C/C=C/c1ccccc1O [2-HYDROXYCINNAMALDEHYDE]
IC50 [2]: 130 µM
inhibition [1]: 50%
IC50 [3]: 35 µM

Compound: COc1ccc(/C=C/C=O)cc1OCc1ccc(Br)cc1
inhibition [1]: 58%

Compound: N#Cc1ccccc1COc1ccccc1/C=C/C=O
inhibition [1]: 22%

Compound: Cc1ccccc1COc1cccc(/C=C/C=O)c1
IC50 [2]: 60 µM
inhibition [1]: 73%
IC50 [3]: 15 µM

Compound: Cc1ccc(COc2ccccc2/C=C/C=O)cc1
inhibition [1]: 68%

Compound: O=C/C=C/c1ccccc1OCc1cccc2ccccc12
inhibition [1]: 38%

Compound: COc1ccc(COc2cccc(/C=C/C=O)c2)cc1
inhibition [1]: 82%

Compound: Cc1ccc(COc2cccc(/C=C/C=O)c2)cc1
inhibition [1]: 84%

Compound: O=C/C=C/c1cccc(OCc2ccc(Br)cc2)c1
inhibition [1]: 88%

Compound: O=C/C=C/c1cccc(OCCc2ccccc2)c1
inhibition [1]: 80%

Compound: Cc1ccccc1COc1ccccc1/C=C/C=O
IC50 [2]: 200 µM
inhibition [1]: 70%
IC50 [3]: 18 µM

Compound: O=C/C=C/c1ccccc1OCc1ccccc1
IC50 [2]: 50 µM
inhibition [1]: 85%
IC50 [3]: 11 µM

Now from value to compound:

inhibition [1]: 77%
Compound: CC(Oc1cccc(/C=C/C=O)c1)c1ccccc1 (stereo unspecified)

inhibition [1]: 71%
Compound: O=C/C=C/c1ccccc1OCc1ccc(Br)cc1

inhibition [1]: 63%
Compound: CC(Oc1ccccc1/C=C/C=O)c1ccccc1 (stereo unspecified)

inhibition [1]: 25%
Compound: O=C/C=C/c1ccccc1OC(=O)c1ccc(F)cc1

inhibition [1]: 52%
Compound: O=C/C=C/c1ccccc1OC(=O)c1ccccc1

inhibition [1]: 50%
Compound: Cc1ccc(C(=O)Oc2ccccc2/C=C/C=O)cc1

inhibition [1]: 40%
Compound: COc1ccc(/C=C/C=O)cc1O

inhibition [1]: 45%
Compound: N#Cc1ccccc1COc1cccc(/C=C/C=O)c1

inhibition [1]: 59%
Compound: COc1ccc(COc2ccccc2/C=C/C=O)cc1

inhibition [1]: 85%
Compound: O=C/C=C/c1cccc(OCc2cccc3ccccc23)c1

inhibition [1]: < 10%
Compound: O=C(O)/C=C/c1ccccc1O

inhibition [1]: 43%
Compound: COc1ccccc1COc1ccccc1/C=C/C=O

inhibition [1]: 65%
Compound: COc1ccccc1COc1cccc(/C=C/C=O)c1

inhibition [1]: 34%
Compound: O=C/C=C/c1cccc(OCc2ccc3c(c2)C(=O)c2ccccc2C3=O)c1

inhibition [1]: 53%
Compound: COc1ccc2c(COc3cccc(/C=C/C=O)c3)cc(=O)oc2c1

IC50 [2]: 30 µM
IC50 [4]: 45 µM
inhibition [1]: 40%
Compound: O=C/C=C/c1cccc(O)c1

inhibition [1]: 51%
Compound: O=C/C=C/c1ccccc1Cl

From ChEMBL document CHEMBL1133270, “Cinnamaldehydes inhibit cyclin dependent kinase 4/cyclin D1” (Bioorg Med Chem Lett, 2000)
